# ALR inh: human ALR oxidase inhibition via reduced H2O2. P55789. purified ALR, DTT oxidation, H2O2 HRP-luminol luminescence. inhibition, % (test concentration not listed). 290,000 tested, 3.8% active;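 active = mean replicate inhibition above about 79%, with every replicate also reaching it, limit read from the data; inconclusive = only one of the two criteria met; inactive = mean below limit and not every replicate reaching it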
# Target sequence (P55789 whole entry, looked up): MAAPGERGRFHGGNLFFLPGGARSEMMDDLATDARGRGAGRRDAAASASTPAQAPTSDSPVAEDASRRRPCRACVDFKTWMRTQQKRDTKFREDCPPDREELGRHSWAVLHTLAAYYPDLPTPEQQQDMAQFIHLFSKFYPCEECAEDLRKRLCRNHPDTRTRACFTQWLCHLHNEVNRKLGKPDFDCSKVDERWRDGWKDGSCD
# HCV core dimer: HCV core protein dimerization inhibition; 300,000 tested, 0.33% active; TR-FRET GST/Flag-core106 dimerization, 1536-well; inhibition, % at 5 µM; AID 1899;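 active = inhibition above the mean of all tested compounds plus 3 SD, set per screening campaign, cut at about 45% in these data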
#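 System: GST-tagged and Flag-tagged HCV core protein residues 1-106 / Input: core106 proteins, GST 13.5 nM and Flag 17 nM / Buffer or medium: KF-containing HEPES buffer, pH 7.45, DTT, CHAPS, BSA / Probe or stimulus: Eu-anti-GST and XL665-anti-Flag labelled anti-tag antibodies / Schedule: 4 h, 22.5 °C incubation / Technique: TR-FRET 671 and 617 nm emission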
# AI-2 QS mod: Vibrio harveyi AI-2 quorum sensing modulation | AID 2094 | Vibrio harveyi JMH597 AI-2 luminescence/OD600 ratio, 9 h; stronger effect = lower value; strain lacks LuxN and CqsS sensors; 0 = neutral-control median | activity change, % at 7.5 µM | 300,000 tested, 0.4% active; in the data active = activity change below about -75%, passing the limit was not always enough; inconclusive = no clear call, values can overlap the other calls;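 also: luminescence divided by OD600 gain over 9 h not by final OD600 alone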
# HSF1 inh: HSF1 inhibition. activity change, negative = inhibition, % at 7.5 µM (by protocol). NIH3T3-HGL HSE-luciferase, MG132-induced, luminescence 8 h; stronger effect = lower value. 300,000 tested, 0.77% active;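 active = more than half of replicate wells show activity change below -50%, luminescence cut by over half; inconclusive = some wells, but at most half, below -50%; inactive = no replicate well below -50%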;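 also: luciferase reports HSF-1 transcriptional activity via heat shock element; 0% = median of DMSO wells and -100% = zero luminescence signal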
# PHOSPHO1 block: blocks human PHOSPHO1 phosphatase activity | 290,000 tested, 1.1% active | Q8TCT1 | AID 1565 | inhibition, % at 13.3 µM | recombinant PHOSPHO1, absorbance phosphatase assay; in the data active = inhibition above about 60%
# Target sequence (Q8TCT1 whole entry, looked up): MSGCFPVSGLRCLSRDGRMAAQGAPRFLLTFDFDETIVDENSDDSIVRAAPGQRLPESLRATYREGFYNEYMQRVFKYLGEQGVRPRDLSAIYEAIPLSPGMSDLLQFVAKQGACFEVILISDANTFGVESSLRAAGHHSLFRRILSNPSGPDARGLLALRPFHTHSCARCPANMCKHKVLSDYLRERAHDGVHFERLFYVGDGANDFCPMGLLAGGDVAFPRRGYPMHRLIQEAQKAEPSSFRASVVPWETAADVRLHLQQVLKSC
# HSF1 activator: increases HSF-1 driven luciferase reporter signal; NIH3T3-HGL HSF-1 luciferase reporter, MG132, 8 h; 100% = twice DMSO control signal; activation, % at 9 µM; 300,000 tested, 1.7% active; AID 504408;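 active = mean replicate activation of at least 50% with a set share of replicates each reaching 50%; inconclusive = only one of those two conditions met; inactive = mean below 50% and too few replicates reaching it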;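 also: 0% = median of the neutral control wells and 100% = twice that signal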
# Active calls of the source: *; u = inconclusive; x = not tested or not shown. An excerpt weighted towards active compounds, which were near 6.8% of everything screened.
SMILES,ALR inh,HCV core dimer,AI-2 QS mod,HSF1 inh,PHOSPHO1 block,HSF1 activator
COc1cc2c(cc1OC)-c1cc(Nc3ccc(N(C)C)cc3)nc(=O)n1CC2,99*,-23,14,-3,-23,1
CC(C)(C)NC(=O)CSc1nc(-c2ccc(F)cc2)cs1,3,-1,14,27,8,42
COc1ccc(Cc2nnc(NC(=O)c3ccccc3F)s2)cc1,-1,x,1,-36,25,-48
COCCn1c(SCC(=O)Nc2ccc(C(C)=O)cc2)nc2c([nH]c3ccccc32)c1=O,98*,9,9,19,43,4
O=C(Nc1nc2ccccc2s1)c1ccc([N+](=O)[O-])o1,-5,-1,14,38,32,49
CC(C)Cn1c(-c2csc(C(C)C)c2)n[nH]c1=S,94*,1,26,-3,-108,-5
COc1cc(CNC(C)C)ccc1OCC(=O)Nc1cccc2ccccc12,-4,0,8,-7,61*,-8
Cc1ccc(NC(=O)C(=O)c2c[nH]c3ccccc23)cc1,12,x,-26,55,36,84*
CCN(CC)c1ccc(C2CC(=O)Nc3cc(OC)c(OC)cc32)cc1 (configuration not stated),98*,-2,16,2,-16,8
O=C(c1ccco1)N(CCC(c1ccccc1)c1ccco1)Cc1ccco1 (configuration not stated),10,52*,25,2,34,1
CCOC(=O)c1ccc(Oc2cc(C)nc(Cl)n2)cc1,-9,1,-3,-5,42,-11
CC12CN3CC(C)(CN(C1)C3c1ccc(Cl)cc1Cl)C2O (configuration not stated),2,-2,12,-13,9,-27
COc1ccc2c(c1OC)C(=O)N(c1cccc(NC(C)=O)c1)C2,97*,13,6,13,x,19
Cc1ccc(C(=O)/C=C/Nc2cccc([N+](=O)[O-])c2)o1,x,0,18,22,-5,59*
COc1cccc(N2CCN(C(=O)CCCCCNc3nc(=S)[nH]c4ccccc34)CC2)c1,3,13,11,-3,38,12
N#Cc1c(NC(=O)CSc2n[nH]c(N)n2)oc(-c2ccccc2)c1-c1ccccc1,79*,6,5,-10,45,11
CCOc1cc(NC(=S)NCCOC)c(OCC)cc1NC(=O)c1ccco1,3,1,15,13,19,9
O=C(C1=C(O)C(=O)N(Cc2cccnc2)C1c1ccccn1)c1cccs1 (configuration not stated),-14,-4,4,4,38,0
O=C(Nc1ccc(N2CCN(c3ccc(O)cc3)CC2)cc1)Oc1ccccc1,26,59*,-17,u,5,-62
COc1ccc2[nH]c(=O)c(CN(Cc3ccco3)C(c3nnnn3Cc3ccccc3)C(C)C)cc2c1 (configuration not stated),0,7,15,3,17,30
CN(c1ccc(C(=O)NCc2cccnc2)cc1)S(C)(=O)=O,-13,-7,16,x,-1,x
CCOc1ccc2nc(N(Cc3ccccc3)C(=O)CCNC(C)=O)sc2c1,-19,x,4,15,-7,57*
CCN1CCN(c2ccc(S(=O)(=O)N3CCOCC3)cc2NC(=O)CCC(C)C)CC1,-1,3,19,-6,x,-9
Cc1ccccc1OCC(=O)Nc1cccc(NC(=O)c2ccco2)c1,6,3,30,-2,56,1
Cc1ccc2[nH]c(=O)c(CN(CCCO)C(C)c3nnnn3Cc3ccco3)cc2c1 (configuration not stated),-1,4,-15,-5,58,4
SMILES,ALR inh,HCV core dimer,AI-2 QS mod,HSF1 inh,PHOSPHO1 block,HSF1 activator
Cc1cc(C)c(OCC(=O)N(C)CC(=O)Nc2ccc(N3CCOCC3)cc2)c(C)c1,27,-4,9,-5,52,-7
Nc1cc(=O)[nH]c(SCc2cccc3ccccc23)n1,99*,9,3,-13,26,-9
NC(=O)c1ccc[n+](CC(=O)OCCC23CC4CC(CC(C4)C2)C3)c1,-4,6,5,-70*,28,-76
Cc1cc(/C(N)=N/OC(=O)c2cccc(Cl)c2)no1,2,0,18,20,40,28
Cc1ccc(/C=C2\SC(=S)N(CCCC(=O)Nc3ccccn3)C2=O)cc1,-12,10,20,-67*,15,-71
C=CCn1c(SCC(=O)c2c(N)n(C)c(=O)n(C)c2=O)nc2sc(C)c(C)c2c1=O,-1,4,x,-1,24,-10
COc1ccc(OCCn2cc(/C(N)=N/O)c3ccccc32)cc1,x,-5,3,0,45,8
O=C(NNC(=O)c1cnccn1)c1ccc(Cl)c(Cl)c1,-3,6,-288*,-8,8,2
COc1ccc(-c2[nH]ncc2CN2CCCCCCC2)c(OC)c1,x,-2,-8,-3,50,-3
Cc1cccc(NC(=O)CSCC(=O)Nc2ccccc2N2CCCC2)c1,99*,3,38,4,29,1
COc1ccc(OC)c(N(CC(N)=O)S(=O)(=O)c2ccc(OC)c(OC)c2)c1,99*,-2,7,9,2,0
COc1ccc(OCC(O)CN2CCN(c3ccc(Cl)cc3)CC2)cc1 (configuration not stated),1,-5,14,-3,39,-8
CN1CCSc2ccc(C(=O)Nc3cc(F)ccc3F)cc21,10,6,10,53,12,76*
COc1ccccc1OCCC(=O)OCC(=O)NCc1ccc(Cl)cc1,97*,8,14,3,4,25
O=C(Cn1ncc(Cl)c(Cl)c1=O)c1ccc(Cl)cc1,1,-15,-40,29,-14,56*
O=C(Cn1ncc(Cl)c(Cl)c1=O)NCC1CCCCC1,95*,23,x,x,-21,x

# Screening results as filed in PubChem.
